In publication PMC8223535 (The Yale Journal of Biology and Medicine, 2021):

What was measured:
[1] = tested on: T. brucei brucei (Lafia strain); experiment: In vivo anti-Trypanosoma evaluation in infected rats; set-up: species or system Trypanosoma brucei brucei in male Wistar rats; conditions: 3.5 mg/kg bw in corn oil, reference drug, data not shown
In short: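 Male Wistar rats (120–130 g, acclimated 14 days) each received 0.2 mL of infected rat blood diluted in 0.9% saline (1 x 102 trypanosomes). Dosing began after the 72-h lag, on the first parasite-positive day. It ran daily for 5 days: test compound at 40 mg/kg bw or diminazene aceturate at 3.5 mg/kg bw, in corn oil. Controls were vehicle-infected and uninfected. Tail-blood smears were counted at ×100, and survival was tracked. n=5, mean ± SEM, ANOVA with Dunnett.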

[2] = cited from earlier work
[3] = tested on: Trypanosoma congolense IL3000 bloodstream form; experiment: In vitro anti-Trypanosoma activity, luminescence-based parasite viability; format: cell-based; conditions: 72 h, 0 to 25 µg/mL
In short: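 T. congolense IL3000 bloodstream forms were kept in HMI-9-type medium (IMDM, 20% FBS, supplements) in air at 33°C. Parasites were seeded at 1 × 10^5 cells/mL with test compound at 0 to 25 µg/mL and incubated 72 h at 33°C. Viability was read by ATP luminescence. Pentamidine was the reference. The 50% value came from a non-linear regression dose-response fit. Triplicates, three independent runs.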

## CC(=O)NCC(=O)O.CC(=O)NCC(=O)O.N=C(N)c1ccc(N=NNc2ccc(C(=N)N)cc2)cc1 [diminazene aceturate]
[1]
  outcome of infected rats (survival): survived the infection
  systemic parasite burden of infected rats: systemic parasite burden cleared

## Nc1nc(N)nc(Nc2ccc([As]3SCC(CO)S3)cc2)n1 (centres unmarked) [melarsoprol]
[2]; patients treated for late-stage trypanosomiasis
  encephalopathy: more than 10 % of patients
[2]; share of the encephalopathy cases
  fatal outcomes among encephalopathy cases: 40%

## N=C(N)c1ccc(OCCCCCOc2ccc(C(=N)N)cc2)cc1 [pentamidine]
[3]
  effect on in vitro growth of T. congolense (in words): appreciably hindered the in vitro growth of T. congolense
